IMP-1 inh – inhibitors of Pseudomonas aeruginosa IMP-1 metallo-beta-lactamase. purified IMP-1, nitrocefin hydrolysis, epi-absorbance fluorescence. hit rate 0.45% among 290,000. inhibition, % at 5.6 µM. AID 1556;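 active = inhibition above the mean plus 3 SD of all compounds in the same screening run, cut at about 4.5% in these data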;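 also: 0% = IMP-1 with DMSO and 100% = DMSO wells lacking enzyme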
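system = purified recombinant IMP-1 beta-lactamase | amount = 0.2 nM IMP-1, as dispensed | medium = HEPES buffer pH 7.1 with ZnSO4 and Brij 35 | times = 25 °C, 15 min preincubation, 25 min reaction | detection = plate fluorescence quenching by hydrolysis product, ex 480/em 530 nm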
CHT inh – inhibitors of human choline transporter CHT; B-score at 10 µM; Q9GZV3; hit rate 0.86% among 310,000; CHT-expressing cells, membrane potential dye, choline response; stronger effect = lower value;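 active = B-score over 3 SD under the library average, and starting fluorescence ratio not unusually high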;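 also: choline stimulus applied at its EC90 after an EC20 pre-addition; B-score computed on integrated fluorescence ratio after choline addition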
Target sequence (Q9GZV3 whole entry, looked up): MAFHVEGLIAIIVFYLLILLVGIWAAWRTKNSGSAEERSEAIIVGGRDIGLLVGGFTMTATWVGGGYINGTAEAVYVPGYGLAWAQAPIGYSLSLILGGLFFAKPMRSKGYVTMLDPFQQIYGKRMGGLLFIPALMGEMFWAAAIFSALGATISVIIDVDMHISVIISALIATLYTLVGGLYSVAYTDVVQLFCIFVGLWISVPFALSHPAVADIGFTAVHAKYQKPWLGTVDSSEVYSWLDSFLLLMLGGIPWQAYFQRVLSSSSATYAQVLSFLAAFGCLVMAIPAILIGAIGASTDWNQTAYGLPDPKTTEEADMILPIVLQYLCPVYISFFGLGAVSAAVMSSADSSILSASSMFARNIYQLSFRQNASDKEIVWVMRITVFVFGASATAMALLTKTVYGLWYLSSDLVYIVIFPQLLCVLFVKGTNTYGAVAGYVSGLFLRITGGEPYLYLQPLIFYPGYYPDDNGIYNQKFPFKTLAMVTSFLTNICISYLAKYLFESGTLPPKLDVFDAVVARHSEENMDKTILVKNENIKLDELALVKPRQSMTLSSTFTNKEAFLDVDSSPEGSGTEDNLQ
TMEM16A inh – mouse TMEM16A channel inhibition, primary screen; Q8BHY3; HEK293 TMEM16A/YFP iodide influx fluorescence, ionomycin; normalized B-score (activity score, 25-100; higher = stronger inhibition) at 10 µM; hit rate 1.2% among 310,000; AID 588511;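 active = ratio plate-corrected score three or more library SD toward inhibition, starting fluorescence score within five deviations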;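 also: score derived from kinetic fluorescence span divided by baseline fluorescence per well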
VIM-2 inhibitor – blocks Pseudomonas aeruginosa VIM-2 metallo-beta-lactamase | purified VIM-2, nitrocefin hydrolysis, epi-absorbance fluorescence | inhibition, % at 5.6 µM | hit rate 0.89% among 290,000 | AID 1527;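 active = inhibition above the mean of all tested compounds plus 3 SD, cutoff set per screening run, cut at about 7.5% in these data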;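 also: red hydrolysis product quenches plate fluorescence so inhibitors raise well fluorescence; 0% = enzyme with DMSO and 100% = DMSO without enzyme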
CHT allo act – allosteric activators of human choline transporter CHT; Q9GZV3; CHT-expressing cells, membrane potential dye, choline EC20; stronger effect = higher value; LV-AA mutant CHT in HEK293 cells; B-score at 10 µM; hit rate 0.49% among 310,000; AID 488977;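 active = initial fluorescence not abnormally high and integrated response B-score, plate-corrected, over 3 SD above library mean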
ANO1 activ – activates or potentiates the mouse TMEM16A chloride channel. B-score at 10 µM. hit rate 0.3% among 340,000. HEK293 TMEM16A/YFP-H148Q/I152L, iodide quench fluorescence; stronger effect = lower value. Q8BHY3;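 active = fluorescence-ratio B-score plate-corrected deviation score at least 3 library SD below zero, with starting fluorescence score within 5 deviations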;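 also: channel opened by trigger with iodide after compound preincubation; score built on the fluorescence ratio of max minus min over baseline; more negative score means more quench and so TMEM16A activation or potentiation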
Starred values were filed as active, the others as inactive; i = inactive; x = not tested or not shown. An excerpt weighted towards active compounds, which were near 3.4% of everything screened.

SMILES | IMP-1 inh | CHT inh | TMEM16A inh | VIM-2 inhibitor | CHT allo act | ANO1 activ
C[C@@H](C(=O)Nc1ccc2ccccc2c1)[C@@H]1C[C@@]1(C)[C@@H](NC(=O)c1cnccn1)c1ccccc1 | -2 | i | i | 0 | i | i
Cc1cc(C)c2nc(N)sc2c1 | -3 | i | i | -1 | i | i
N#CC1=C(N)SC(N)=C(C#N)C1CCc1ccccc1 | -1 | -6.1* | i | -6 | i | i
CC1CCN(C(=O)CSc2nnc(CNc3ccc(F)cc3)n2Cc2ccco2)CC1 | 0 | i | i | -1 | i | i
C#CCOCCOCCOCCNc1nc(N2CCN(C(=O)CCCCCCCCCCNC(=O)[C@H](CCCCN)n3cc(CCCC(=O)O)nn3)CC2)nc(N2CCN(C(=O)CCCCCCCCCCNC(=O)[C@H](CCCN=C(N)N)n3cc(C[C@@H](C)CC)nn3)CC2)n1 | x | i | 100* | x | i | -16*
CCOc1ccc(NC(=O)c2ccc3c(c2)C(=O)N(Cc2ccncc2)C3=O)cc1 | x | x | x | x | x | i
COC(=O)c1ccc(NC(=O)Cn2nc(C(=O)Nc3ccc(C)cc3)ccc2=O)cc1 | 11* | i | i | 0 | i | i
CC(O)CSc1nc2c(c(=O)[nH]c(=O)n2C)n1Cc1ccccc1Cl (stereo unspecified) | -3 | i | i | -3 | i | i
CC(=O)c1c(C)n(-c2ccc(Br)cc2)c2ccc(O)cc12 | -1 | i | i | 2 | i | i
CN(CC(=O)Nc1cccc(S(=O)(=O)N(C)C)c1)Cc1ccccc1 | -2 | i | i | 1 | i | i
Cc1cccc(S(=O)(=O)Nc2nc3ccccc3nc2Nc2cccc(C(=O)O)c2)c1 | -2 | i | i | 0 | i | i
CCCCn1c(NC(=O)c2ccc(F)cc2)c(C#N)c2nc3ccccc3nc21 | x | i | 100* | x | i | x
Cc1ccc2nc3c(cc(C(=O)NCCc4ccccc4)c(=N)n3CCCN3CCOCC3)c(=O)n2c1 | -3 | i | i | 9.6* | i | i
Clc1ccc(Nc2c3c(nc4ncnn24)CCC3)cc1 | -4 | i | i | 2 | i | i
O=C(Nc1ccc(-n2cccn2)cc1)C1CCCCN1Cc1cccc2c1OCO2 (stereo unspecified) | 1 | i | i | 1 | i | i
CC(C)(C)C(=O)Nc1ccc(C(=O)CSc2nnc(C3CC3)n2C2CC2)cc1 | x | x | x | x | x | i
CCc1ccc(N(C(=O)c2csnn2)C(C(=O)NC(C)(C)C)c2ccncc2)cc1 (stereo unspecified) | -2 | i | i | 0 | i | i
Cc1sc2c(c1C)C(O)=C(C(=O)Nc1ccccc1)S(=O)(=O)N2C | 4.6* | i | i | 0 | i | i
O=C(Nc1c(F)cc(F)cc1Br)c1cc(-c2ccco2)on1 | -4 | i | i | -2 | i | i
CC(Nc1nc(N2CCN(S(C)(=O)=O)CC2)nc2ccccc12)c1ccccc1 (stereo unspecified) | 4.5* | i | i | 1 | i | i
CC(=O)c1sc(NCc2ccccc2)nc1C | 28* | i | i | 0 | i | i
O=C1OC(c2ccccc2)c2ccc3ccccc3c21 (stereo unspecified) | -2 | i | i | 9.5* | i | i
CCC1(c2ccc(F)cc2)NC(=O)N(CC(=O)Nc2cc(C)on2)C1=O (stereo unspecified) | x | x | x | x | x | -39*
CC1CCCC(C)N1C(=O)COC(=O)c1ccc2ccccc2n1 (stereo unspecified) | x | x | x | x | x | i
CCOC(=O)C1CCN(S(=O)(=O)c2ccc(Cl)s2)CC1 | -3 | i | i | -1 | i | i
SMILES | IMP-1 inh | CHT inh | TMEM16A inh | VIM-2 inhibitor | CHT allo act | ANO1 activ
Cc1cc(-c2nnc(SCC(=O)Nc3cccc(F)c3)n2N)n[nH]1 | -6 | i | i | -4 | i | i
C[n+]1c2n(c3ccccc31)N=C(c1ccc(Br)cc1)CS2 | -4 | i | i | -1 | i | i
CN(c1cccc(NC(=O)c2ccc(N(C)S(=O)(=O)c3ccccc3)cc2)c1)S(C)(=O)=O | -2 | i | 100* | -4 | i | i
COc1ccc(-c2cc(C(=O)Nc3ccc(Br)cc3)no2)cc1 | 20* | i | i | 0 | i | i
CN(/N=C/c1cccnc1)C1=NS(=O)(=O)c2ccccc21 | -3 | i | i | 5 | i | i
CC(NC(=O)Cn1ncc(Cl)c(Cl)c1=O)C12CC3CC(CC(C3)C1)C2 (stereo unspecified) | -3 | i | 100* | -2 | i | i
O=C(COC(=O)c1cc([N+](=O)[O-])ccc1N1CCOCC1)NCCc1ccccc1 | 0 | i | i | 1 | i | i
O=C(Cc1ccc(Cl)cc1)Nc1ncc([N+](=O)[O-])s1 | -3 | x | x | -1 | x | -42*
COc1cc(OC)cc(-c2oc(=O)c3cc(OC)c(OC)cc3c2/C=C/c2ccc(F)cc2)c1 | x | x | x | x | x | i
C#CCOCCOCCOCCNc1nc(N2CCN(C(=O)[C@H](CCCCN)n3cc(C(N)CO)nn3)CC2)nc(N2CCN(C(=O)[C@H](CCCCN)n3cc(C(N)COC(=O)C(F)(F)F)nn3)CC2)n1 (stereo partly specified) | x | i | i | x | 7.1* | x
Cc1cc[n+](Cc2ccccc2)c(N)c1 | x | i | i | x | i | i
COc1cccc(N=Nc2c(=O)[nH]n3c(=O)cc(C)[nH]c23)c1 | -4 | i | i | -2 | i | -21*
COc1ccc(NC(=O)CCC(=O)Nc2nnc(C(F)(F)F)s2)c(OC)c1 | 4.9* | i | i | -3 | i | i
CC1CC(CCC(=O)NC(=S)Nc2ccc(S(N)(=O)=O)cc2)C(=O)O1 (stereo unspecified) | 0 | i | i | -1 | i | -4.7*
CCC1(N(C(C)=O)c2ccc(OC)cc2)C(=O)c2ccccc2C1=O | 21* | i | i | 0 | i | i
COc1ccc(CCn2c(=N)c(C(=O)NCCN3CCOCC3)cc3c(=O)n4ccccc4nc32)cc1OC | 1 | i | i | 8.2* | i | i
COc1ccc(-c2nc(C(=O)NCCCN3CCOCC3)cc3c2[nH]c2ccccc23)cc1OC | -2 | i | i | 12* | i | i
CCOCCCNC(=O)c1ccc(/C=C2\Oc3ccccc3N(C)C2=O)cc1 | 0 | i | i | 7.7* | i | i
COc1ccccc1C(CNC(=O)CCNS(=O)(=O)c1ccc(Br)cc1)N1CCCC1 (stereo unspecified) | x | x | x | x | x | i
Cc1ccc2oc(-c3cccc(NC(=O)Cn4cnc5c(=O)n(C)c(=O)n(C)c54)c3)nc2c1 | -3 | i | 100* | -4 | i | x
CC1CCCCN1CCNC(=O)c1cc2c(-c3ccccc3F)nn(C)c2s1 (stereo unspecified) | -3 | i | i | 8.9* | i | i
COc1ccc(Oc2coc3cc(O)ccc3c2=O)cc1 | 25* | i | i | -1 | i | i
O=C(O)C(Cc1ccccc1)N1C(=O)/C(=C/C=C/c2ccco2)SC1=S (stereo unspecified) | 2 | x | x | 5 | x | i
